Data on four molecules can be found in ChEMBL document CHEMBL1149790, “Synthesis of some novel thiourea derivatives obtained from 5-[(4-aminophenoxy)methyl]-4-alkyl/aryl-2,4-dihydro-3H-1,2,4-triazole-3-thiones and evaluation as antiviral/anti-HIV and anti-tuberculosis agents” (Eur J Med Chem, 2008).

Series [1] is described as follows: Cytotoxicity against human E6SM cells. The note with it: E6SM cells. The series is classed as cell-based. The gist of the method:
(§1)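 Uninfected cell cultures exposed to test compounds alongside antiviral assays; minimum cytotoxic concentration (MCC) = concentration causing a microscopically detectable alteration of cell morphology.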

Series [2] concerns Vesicular stomatitis virus. Kind of series: Antiviral activity against in Vesicular stomatitis virus in human HEL cells assessed as reduction of virus-induced cytopathogenicity. The series is classed as functional. The procedure, abridged:
(§2)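 Confluent cell monolayers (E6SM, HEL, HeLa or Vero, per line) inoculated with 100 CCID50 virus; 1 h adsorption, residual virus removed, then incubated with compound at 400, 200, 100 … µg/ml. Cytopathicity scored once complete in untreated virus controls; MIC = concentration inhibiting virus-induced cytopathicity.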

Series [3] deals with Human alphaherpesvirus 1. Kind of series: Antiviral activity against HSV1 KOS in human HEL cells assessed as reduction of virus-induced cytopathogenicity. It is filed as functional. The note with it: Human alphaherpesvirus 1, KOS. The gist of the method:
as §2

Series [4] relates to Human alphaherpesvirus 2. Kind of series: Antiviral activity against HSV2 G in human HEL cells assessed as reduction of virus-induced cytopathogenicity. The settings on record: Human alphaherpesvirus 2, G. The series is classed as functional. The procedure, abridged:
as §2

Series [5] relates to Mammalian orthoreovirus 1. Kind of series: Antiviral activity against Reo virus 1 in african green monkey Vero cells assessed as reduction of virus-induced cytopathogenicity. The series is classed as functional. The procedure, abridged: as §2
Another series has as its system Punta Toro virus. Kind of series: Antiviral activity against Punta Toro virus in african green monkey Vero cells assessed as reduction of virus-induced cytopathogenicity. It is filed as functional. The gist of the method:
as §2

A further series relates to Human respirovirus 3. As to the kind of experiment: Antiviral activity against Parainfluenza 3 virus in african green monkey Vero cells assessed as reduction of virus-induced cytopathogenicity. The series is classed as functional. The procedure, abridged:
as §2

In series [6] the test system is Human alphaherpesvirus 2. Kind of series: Antiviral activity against HSV2 G in human E6SM cells assessed as reduction of virus-induced cytopathogenicity. The note with it: Human alphaherpesvirus 2, G. It is filed as functional. The gist of the method:
as §2

The subject of series [7] is Human alphaherpesvirus 1. Kind of series: Antiviral activity against thymidine kinase deficient and acyclovir resistant HSV1 KOS in human E6SM cells assessed as reduction of virus-induced cytopathogenicity. It is filed as functional. The settings on record: Human alphaherpesvirus 1, KOS. The gist of the method:
as §2

Series [8] relates to Human immunodeficiency virus 2. Kind of series: Antiviral activity against HIV2 ROD in human MT4 cells assessed as protection against virus-induced cytopathogenicity by MTT assay. The settings on record: for IC50: Human immunodeficiency virus 2, ROD, MT4. The arrangement: Activity: concentration or dose not given beside the values. The series is classed as functional, organism-based. The procedure, abridged:
(§3)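 MT-4 cells at 6 × 10⁵ cells/ml infected with HIV-1 IIIB or HIV-2 ROD at 100–300 CCID50; compounds in serial five-fold dilutions, triplicate mock- and virus-infected wells. MTT viability read at 540 and 690 nm after 5 days, median OD of three wells; EC50 = 50% protection from viral cytopathic effect.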

The subject of series [9] is Coxsackievirus B4. As to the kind of experiment: Antiviral activity against Coxsackie virus B4 in african green monkey Vero cells assessed as reduction of virus-induced cytopathogenicity. It is filed as functional. The note with it: Enterovirus B. The procedure, abridged: as §2
Series [10] concerns Vesicular stomatitis virus. Kind of series: Antiviral activity against in Vesicular stomatitis virus in human E6SM cells assessed as reduction of virus-induced cytopathogenicity. It is filed as functional. The procedure, abridged:
as §2

Series [11] deals with Vesicular stomatitis virus. As to the kind of experiment: Antiviral activity against vesicular stomatitis virus in human HeLa cells assessed as inhibition of virus-induced cytopathogenicity. It is filed as functional. The gist of the method:
as §2

The next series concerns Sindbis virus. Kind of series: Antiviral activity against Sindbis virus in african green monkey Vero cells assessed as reduction of virus-induced cytopathogenicity. The series is classed as functional. The procedure, abridged:
as §2

The nature of series [12]: Cytotoxicity against human HEL cells assessed as alteration of cell morphology. It is filed as cell-based. The procedure, abridged:
as §1

The nature of series [13]: Cytotoxicity against human HEL cells assessed as reduction of cell growth. It is filed as cell-based. The gist of the method:
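HEL cells; CC50 = compound concentration reducing cell growth by 50%.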

Series [14] has as its system Human alphaherpesvirus 1. As to the kind of experiment: Antiviral activity against thymidine kinase deficient and acyclovir resistant HSV1 KOS in human HEL cells assessed as reduction of virus-induced cytopathogenicity. It is filed as functional. The note with it: Human alphaherpesvirus 1, KOS. The gist of the method: as §2
Series [15] has as its system Human betaherpesvirus 5. As to the kind of experiment: Antiviral activity against human cytomegalovirus AD169 infected HEL cells assessed as reduction in virus plaque formation. It is filed as functional, organism-based. The note with it: Human betaherpesvirus 5, AD169, HEL.
The test system of series [16] is Coxsackievirus B4. Kind of series: Antiviral activity against Coxsackie virus B4 in human HeLa cells assessed as inhibition of virus-induced cytopathogenicity. It is filed as functional. The settings on record: Enterovirus B. The gist of the method: as §2
The test system of series [17] is Human immunodeficiency virus 1. Kind of series: Antiviral activity against HIV1 3B in human MT4 cells assessed as protection against virus-induced cytopathogenicity by MTT assay. It is filed as functional, organism-based. More on the design: Activity: concentration or dose not given beside the values. The note with it: for IC50: Human immunodeficiency virus 1, 3B, MT4. The procedure, abridged: as §3

Series [18] in a line: Cytotoxicity against human MT4 cells by MTT assay. The series is classed as cell-based. The procedure, abridged: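 Mock-infected MT-4 cells (6 × 10⁵ cells/ml) with serial five-fold compound dilutions in triplicate; MTT reduction read at 540 and 690 nm after 5 days, median OD of three wells; CC50 = concentration reducing OD540 of mock-infected control by 50%.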
For series [19], the system named is Human alphaherpesvirus 3. As to the kind of experiment: Antiviral activity against TK+ VZV OKA infected HEL cells assessed as reduction in virus plaque formation. The note with it: Human alphaherpesvirus 3, OKA. It is filed as functional, organism-based.
The test system of series [20] is Human alphaherpesvirus 1. As to the kind of experiment: Antiviral activity against HSV1 KOS in human E6SM cells assessed as reduction of virus-induced cytopathogenicity. It is filed as functional. The note with it: Human alphaherpesvirus 1, KOS. The procedure, abridged: as §2
Series [21] in a line: Cytotoxicity against human HeLa cells. It is filed as cell-based. The procedure, abridged:
as §1

The subject of series [22] is Respiratory syncytial virus. Kind of series: Antiviral activity against respiratory syncytial virus in human HeLa cells assessed as inhibition of virus-induced cytopathogenicity. The series is classed as functional. The procedure, abridged:
as §2

A further series relates to Vero. As to the kind of experiment: Cytotoxicity against african green monkey Vero cells. The series is classed as cell-based. The note with it: chlorocebus sabaeus. The gist of the method: as §1
Series [23] has as its system Human betaherpesvirus 5. As to the kind of experiment: Antiviral activity against human cytomegalovirus Davis infected HEL cells assessed as reduction in virus plaque formation. It is filed as functional, organism-based. The settings on record: Human betaherpesvirus 5, Davis.
Series [24] relates to Human alphaherpesvirus 3. As to the kind of experiment: Antiviral activity against TK- VZV 07/1 infected HEL cells assessed as reduction in virus plaque formation. It is filed as functional, organism-based. The settings on record: Human alphaherpesvirus 3, 07/1, HEL.

Molecules are shown by their SMILES. ≈ marks a conversion by molar mass, not a printed value.

`C=CCn1c(COc2ccc(NC(=S)NC)cc2)n[nH]c1=S`: the results for the MCC in [1], in series [12] and in [21] were greater than 400 µg/mL, greater than 400 µg/mL and 400 µg/mL, respectively. Besides, the MIC in series [2] is greater than 400 µg/mL; in the series on Human alphaherpesvirus 1 [3] it was greater than 400 µg/mL; with Human alphaherpesvirus 2 [4], greater than 400 µg/mL; in series [5] it was greater than 80 µg/mL; in the series on Punta Toro virus, greater than 80 µg/mL; with Human respirovirus 3 it was greater than 80 µg/mL. Moreover, the MIC in the series with Human alphaherpesvirus 2 [6] was greater than 400 µg/mL; with Human alphaherpesvirus 1 [7], greater than 400 µg/mL; in the series on Coxsackievirus B4 [9], greater than 80 µg/mL; in [10], greater than 400 µg/mL; in series [11], greater than 80 µg/mL; in the series on Sindbis virus it was greater than 80 µg/mL. The MIC is greater than 400 µg/mL with Human alphaherpesvirus 1 [14], greater than 80 µg/mL with Coxsackievirus B4 [16], greater than 400 µg/mL with Human alphaherpesvirus 1 [20] and greater than 80 µg/mL in [22]. For the same molecule, the Activity in [8] was found to be 3.5%; in [17], 1%; in the series with Vero, 400 µg/mL. The half-inhibitory concentration (IC50) is greater than 110 µg/mL in series [8] and greater than 101 µg/mL in series [17]. The CC50 in series [13] is greater than 50 µg/mL; in [18] it was 108 µg/mL (≈ 323 µM). Besides, the EC50 in the series on Human betaherpesvirus 5 [15], with Human alphaherpesvirus 3 [19], in the series on Human betaherpesvirus 5 [23] and in the series on Human alphaherpesvirus 3 [24] was greater than 100 µg/mL in each case.
Regarding `Nc1ccn(C[C@@H](CO)OCP(=O)(O)O)c(=O)n1.O.O` [CIDOFOVIR], the MCC in [12] is greater than 400 µg/mL. The cytotoxic concentration (CC50) in series [13] is no less than 18 µg/mL. Moreover, the EC50 in the series with Human betaherpesvirus 5 [15] came to 0.075 µg/mL; in the series with Human betaherpesvirus 5 [23], 0.64 µg/mL.
On to `Nc1nc2c(ncn2COCCO)c(=O)[nH]1` [ACYCLOVIR], for which the MCC in [1] and in [12] was greater than 400 µg/mL in each case. Also, the MIC is greater than 400 µg/mL in [2]; 0.384 µg/mL (≈ 1.71 µM) in the series with Human alphaherpesvirus 1 [3]; 0.384 µg/mL (≈ 1.71 µM) in the series on Human alphaherpesvirus 2 [4]; 0.384 µg/mL (≈ 1.71 µM) in the series with Human alphaherpesvirus 2 [6]; 48 µg/mL (≈ 213 µM) in the series on Human alphaherpesvirus 1 [7]; greater than 400 µg/mL in [10]. In addition, the MIC was found to be 48 µg/mL (≈ 213 µM) in the series on Human alphaherpesvirus 1 [14] and 0.384 µg/mL (≈ 1.71 µM) in the series with Human alphaherpesvirus 1 [20]. Also, the 50% cytotoxic concentration (CC50) in series [13] was 200 µg/mL (≈ 888 µM).
Turning to `Cn1c(COc2ccc(N)cc2)n[nH]c1=S`, the MCC in series [1], in series [12] and in [21] was greater than 400 µg/mL each time. Moreover, the MIC in [2] is greater than 400 µg/mL; with Human alphaherpesvirus 1 [3], 400 µg/mL (≈ 1690 µM); in the series with Human alphaherpesvirus 2 [4] it was 80 µg/mL (≈ 339 µM); in series [5], greater than 3.2 µg/mL; in the series on Punta Toro virus, greater than 3.2 µg/mL; in the series with Human respirovirus 3 it was greater than 3.2 µg/mL. Also, the MIC in the series with Human alphaherpesvirus 2 [6] is 80 µg/mL (≈ 339 µM); with Human alphaherpesvirus 1 [7], 80 µg/mL (≈ 339 µM); in the series with Coxsackievirus B4 [9], greater than 3.2 µg/mL; in series [10] it was greater than 400 µg/mL; in [11] it was greater than 400 µg/mL; with Sindbis virus it was greater than 3.2 µg/mL. For the same molecule, the MIC with Human alphaherpesvirus 1 [14] was 80 µg/mL (≈ 339 µM); in the series with Coxsackievirus B4 [16], greater than 400 µg/mL; in the series on Human alphaherpesvirus 1 [20] it was 400 µg/mL (≈ 1690 µM); in [22], greater than 400 µg/mL. Moreover, the Activity turned out to be 4% in series [8], 2.5% in series [17] and 16 µg/mL in the series on Vero. Also, the half-maximal inhibitory concentration (IC50) in series [8] and in [17] was greater than 125 µg/mL throughout. Further, the results for the CC50 in series [13] and in series [18] were greater than 50 µg/mL and no less than 119 µg/mL, respectively. For the same molecule, the EC50 in the series on Human betaherpesvirus 5 [15], with Human alphaherpesvirus 3 [19], in the series on Human betaherpesvirus 5 [23] and with Human alphaherpesvirus 3 [24] was greater than 100 µg/mL each time.
